Test results from ChEMBL document CHEMBL1148232, “Inhibitory activities against topoisomerase I and II by polyhydroxybenzoyl amide derivatives and their structure-activity relationship” (Bioorg Med Chem Lett, 2004).

Columns and labels:
DNA topoisomerase 1 [1] = biological target: T1, DNA topoisomerase 1 (Homo sapiens, UniProt P11387); experiment: Inhibitory concentration against relaxation activity of DNA topoisomerase I by detecting the conversion of supercoiled pBR322 DNA to its relaxed form
T1 sequence (P11387 whole entry): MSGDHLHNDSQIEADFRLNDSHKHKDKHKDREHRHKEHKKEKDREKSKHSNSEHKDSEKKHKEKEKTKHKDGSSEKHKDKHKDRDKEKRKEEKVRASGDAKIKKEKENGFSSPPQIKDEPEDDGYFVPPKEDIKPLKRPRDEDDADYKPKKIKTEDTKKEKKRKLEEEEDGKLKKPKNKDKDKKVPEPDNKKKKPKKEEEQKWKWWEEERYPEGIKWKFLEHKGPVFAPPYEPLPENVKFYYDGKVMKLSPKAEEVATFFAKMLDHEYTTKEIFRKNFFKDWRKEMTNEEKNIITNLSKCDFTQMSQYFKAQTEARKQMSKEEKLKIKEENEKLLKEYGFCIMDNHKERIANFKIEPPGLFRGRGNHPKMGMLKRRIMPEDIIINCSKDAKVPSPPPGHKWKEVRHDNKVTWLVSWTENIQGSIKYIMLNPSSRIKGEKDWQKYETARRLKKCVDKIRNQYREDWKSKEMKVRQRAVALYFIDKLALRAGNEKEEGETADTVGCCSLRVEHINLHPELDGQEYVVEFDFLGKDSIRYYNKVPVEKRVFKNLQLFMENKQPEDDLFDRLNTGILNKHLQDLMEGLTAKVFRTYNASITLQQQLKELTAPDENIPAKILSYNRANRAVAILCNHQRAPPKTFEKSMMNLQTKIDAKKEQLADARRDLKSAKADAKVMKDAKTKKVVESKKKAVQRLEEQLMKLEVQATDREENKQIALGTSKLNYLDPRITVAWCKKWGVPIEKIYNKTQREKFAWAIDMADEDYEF

DNA topoisomerase II [2] = biological target: T2, DNA topoisomerase II (Homo sapiens, UniProt P11388+Q02880); experiment: Inhibitory concentration against relaxation activity of DNA topoisomerase II by detecting the conversion of supercoiled pBR322 DNA to its relaxed form; assay type: protein assay
HeLa [3] = experiment: Concentration required to inhibit S phase and G2/M phase in HeLa cells; assay type: functional, cell-based; conditions: Homo sapiens
Summary of the method: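 HeLa cells cultured with compound, then cell-cycle progression analysed by flow cytometry; read-out was the percentage of cells in the G0/G1, S and G2/M phases.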

HeLa [4] = experiment: Growth inhibitory concentration of compound was determined against HeLa cells by alamar blue assay; assay type: functional; conditions: Homo sapiens
DNA topoisomerase II [5] = biological target: T2, DNA topoisomerase II; experiment: Inhibition of relaxation activities of DNA topoisomerase II with respect to pBR322 DNA; assay type: protein assay
Summary of the method: (§1)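 Ki from Lineweaver–Burk plots: the rate of relaxation of supercoiled pBR322 DNA by the topoisomerase was measured across a range of DNA substrate concentrations, with and without inhibitor.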

DNA topoisomerase 1 [6] = biological target: T1, DNA topoisomerase 1; experiment: Inhibition of relaxation activities of DNA topoisomerase I with respect to pBR322 DNA; summary of the method: as §1

SMILES	IC50 (DNA topoisomerase 1 [1]) [µM]	also measured
CC(=O)Oc1cc(C(=O)Nc2ccc(NC(=O)c3cc(OC(C)=O)c(OC(C)=O)c(OC(C)=O)c3)cc2)cc(OC(C)=O)c1OC(C)=O	8.6	–
O=C(Nc1cccc(NC(=O)c2ccc(O)c(O)c2)c1)c1ccc(O)c(O)c1	10	–
O=C(Nc1ccccc1NC(=O)c1ccc(O)c(O)c1)c1ccc(O)c(O)c1	6.4	–
CC(=O)Oc1cc(C(=O)Nc2ccccc2NC(=O)c2cc(OC(C)=O)c(OC(C)=O)c(OC(C)=O)c2)cc(OC(C)=O)c1OC(C)=O	4.7	–
CC(=O)Oc1ccc(C(=O)Nc2ccc(NC(=O)c3ccc(OC(C)=O)cc3)cc2)cc1	> 100	–
O=C(Nc1ccccc1NC(=O)c1ccccc1)c1ccccc1	> 100	–
O=C(Nc1ccc(NC(=O)c2ccc(O)cc2)cc1)c1ccc(O)cc1	> 100	–
O=C(Nc1cccc(NC(=O)c2ccc(O)cc2)c1)c1ccc(O)cc1	> 100	–
CC(=O)Oc1ccc(C(=O)Nc2cccc(NC(=O)c3ccc(OC(C)=O)c(OC(C)=O)c3)c2)cc1OC(C)=O	43.2	–
CC(=O)Oc1ccc(C(=O)Nc2ccc(NC(=O)c3ccc(OC(C)=O)c(OC(C)=O)c3)cc2)cc1OC(C)=O	> 100	–
O=C(Nc1nc2ccccc2s1)c1ccc(O)cc1	> 100	–
O=C(Nc1cccc(NC(=O)c2cc(O)c(O)c(O)c2)c1)c1cc(O)c(O)c(O)c1	1.6	IC50 (DNA topoisomerase II [2]): 0.22 µM
O=C(Nc1ccc(NC(=O)c2ccc(O)c(O)c2)cc1)c1ccc(O)c(O)c1	2.6	–
O=C(Nc1nc2ccccc2s1)c1cc(O)c(O)c(O)c1	8.2	–
O=C(Nc1nc2ccccc2s1)c1ccc(O)c(O)c1	16.9	–
CC(=O)Oc1ccc(C(=O)Nc2ccccc2NC(=O)c2ccc(OC(C)=O)cc2)cc1	> 100	–
O=C(Nc1ccccc1NC(=O)c1ccc(O)cc1)c1ccc(O)cc1	> 100	–
CC[C@@]1(O)C(=O)OCc2c1cc1n(c2=O)Cc2cc3ccccc3nc2-1 [CAMPTOTHECIN]	–	Concentration (HeLa [3]): 0.1 µM; GI50 (HeLa [4]): 0.6 µM
O=C(Nc1ccccc1NC(=O)c1cc(O)c(O)c(O)c1)c1cc(O)c(O)c(O)c1	0.9	IC50 (DNA topoisomerase II [2]): 0.09 µM; Ki (DNA topoisomerase II [5]): 0.0741 µM; GI50 (HeLa [4]): 30 µM; Ki (DNA topoisomerase 1 [6]): 0.4 µM
CC(=O)Oc1ccc(C(=O)Nc2ccccc2NC(=O)c2ccc(OC(C)=O)c(OC(C)=O)c2)cc1OC(C)=O	88	–
CC(=O)Oc1ccc(C(=O)Nc2cccc(NC(=O)c3ccc(OC(C)=O)cc3)c2)cc1	> 100	–
O=C(Nc1ccccc1)c1cc(O)c(O)c(O)c1	> 100	–
CC(=O)Oc1cc(C(=O)Nc2cccc(NC(=O)c3cc(OC(C)=O)c(OC(C)=O)c(OC(C)=O)c3)c2)cc(OC(C)=O)c1OC(C)=O	11.2	–
COc1cc([C@@H]2c3cc4c(cc3[C@@H](O[C@@H]3O[C@@H]5CO[C@@H](C)O[C@H]5[C@H](O)[C@H]3O)[C@H]3COC(=O)[C@H]23)OCO4)cc(OC)c1O [ETOPOSIDE]	–	Concentration (HeLa [3]): 2 µM; GI50 (HeLa [4]): 40 µM
O=C(Nc1ccc(NC(=O)c2cc(O)c(O)c(O)c2)cc1)c1cc(O)c(O)c(O)c1	1.4	IC50 (DNA topoisomerase II [2]): 0.15 µM
